# A selection: hits, their analogues and other compounds. The true share with any hit is near 1.9%.
# CHRM4 PAM: potentiates acetylcholine response at human M4 receptor; CHO-K1 hM4/Gqi5, Fluo-8 calcium fluorescence, ACh EC20; 0% = ACh EC20, 100% = maximal ACh; activation, % at 3 µM; actives 0.4% (n = 360,000); AID 624126;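 active = activation above its plate's cutoff, the mean activation of sample wells plus 3 SD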
# CHRM5 antagonist: CHRM5 antagonism in calcium assay; actives 0.59% (n = 360,000); CHO-hM5 cells, Fluo-8 calcium fluorescence, ACh EC80; P08912; AID 624040; inhibition, % at 3 µM;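 active = inhibition above a per-plate cutoff, the mean of that plate's test compounds plus 3 SD, cut at about 27% in these data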;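 note: 0% = acetylcholine EC80 with DMSO and 100% = DMSO without agonist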
# M4 antag: CHRM4 antagonism in calcium assay | AID 624125 | P08173 | CHO-hM4 cells, ACh EC80, Fluo-8 calcium fluorescence | actives 0.73% (n = 360,000) | inhibition, % at 3 µM;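 active = inhibition above its plate's cutoff, the mean inhibition of sample wells plus 3 SD, cut at about 27% in these data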;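 note: 0% = acetylcholine EC80 with DMSO and 100% = DMSO without agonist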
# CHRM5 PAM: CHRM5 positive allosteric modulation; CHO-K1 hM5, Fluo-8 calcium, ACh EC20 PAM; 0% = ACh EC20, 100% = ACh EC100; activation, % at 3 µM; actives 0.3% (n = 360,000); AID 624038;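 active = activation above the run cutoff, the mean activation of all test compounds plus 3 SD, cut at about 18% in these data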
#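 system = human M5 receptor in CHO-K1 cells | compound = one concentration, 3 µM final (nominal) | schedule = Post-acetylcholine fluorescence recording 140 s | signal = Fluo-8 calcium dye fluorescence, kinetic read | benchmarks = low control EC20 acetylcholine (0%), high control EC100 acetylcholine (100%) | repeats = singlicate, one well per test compound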
# M5 ag: agonists of human muscarinic M5 receptor (CHRM5) | P08912 | CHO-K1 hM5 cells, Fluo-8 calcium fluorescence; 0% DMSO wells, 100% maximal acetylcholine response | activation, % at 3 µM | actives 0.19% (n = 360,000) | AID 624037;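 active = activation above the run's mean over test compounds plus 3 SD, cut at about 23% in these data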;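 note: signal is peak over basal fluorescence ratio across the kinetic read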
# CHRM4 agonist: agonists of human muscarinic M4 receptor (CHRM4); P08173; CHO-K1 hM4/Gqi5, Fluo-8 calcium fluorescence; vehicle 0%, full acetylcholine response 100%; actives 0.14% (n = 360,000); activation, % at 3 µM;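 active = activation above the run mean over all test wells plus 3 SD, cut at about 32% in these data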;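 note: peak over basal fluorescence ratio per well then scaled between controls; 0% = DMSO wells and 100% = acetylcholine at EC100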
# Numbers without * were called inactive.
SMILES,CHRM4 PAM,CHRM5 antagonist,M4 antag,CHRM5 PAM,M5 ag,CHRM4 agonist
O=C(O)CC1(CC(=O)Nc2cc(F)ccc2Cl)CCCCC1,-7.8,4.1,-0.5,0.4,-2.4,-0.1
CCCc1cc(=O)n2c([nH]c3ccccc32)c1C#N,7.8,16.5,-4.1,-12.6,30.7*,2.1
Cc1ccc(S(=O)(=O)N2C=CC(C(F)(F)F)=NCC2)cc1,18.4*,0.1,-14.2,-4.8,1.6,1.5
COc1cccc(NS(=O)(=O)c2ccc(-n3cccn3)cc2)c1,-11.8,18.2,30.8*,-14.1,4.2,26.4
CCN(C1CCCCC1)S(=O)(=O)c1ccc(S(=O)(=O)NCCc2ccncc2)cc1,-9.3,-0.6,9.0,-9.9,0.9,4.9
C[C@@H]1CN([C@@H](C)CO)C(=O)CCCn2nncc2CO[C@H]1CN(C)C(=O)Nc1cccc(Oc2ccccn2)c1,2.2,-7.3,-16.1,-1.5,-0.1,0.5
CCOC(=O)CC1=Nc2ccccc2NC(=O)C1,-3.6,5.3,26.7*,-0.9,-6.8,2.8
Cc1cc(F)ccc1S(=O)(=O)N(CC(=O)N1CCOCC1)CC(=O)N1CCOCC1,25.5*,5.9,-10.1,2.0,-0.9,0.5
CCC/C(O)=C1\C(=O)CC(C)(C)CC1=Nc1ccc(OC)cc1,-2.5,3.8,0.0,6.3,-1.1,-1.7
CN(C)CC1CCCCC1OC(=O)/C=C/c1ccccc1 (stereo not drawn),-15.5,12.3,0.6,-4.7,-5.0,0.4
O=C(c1ccc(Cl)cc1)C1CCN(Cc2ccccc2)CC1,-14.1,-8.1,0.1,-11.7,-22.6,1.5
Cc1cccc(C)c1C(=NCCCN(C)C)c1ccccc1,-18.5,80.2*,38.2*,-17.9,-9.4,1.6
O=C(NCc1ccco1)c1cccc(NS(=O)(=O)c2ccccc2F)c1,13.0,21.4,17.8,18.8*,4.8,1.5
Cc1[nH]c2ccccc2c1/C=N/NC(=O)c1cc(-c2ccccc2)n[nH]1,-7.1,-0.5,10.5,-4.0,4.5,4.3
NC(=O)c1ccccc1N/C=C/C(=O)c1ccc(Cl)cc1Cl,4.5,-10.1,-18.0,47.2*,-3.8,0.2
O=c1c(/C=C(\O)c2ccccc2)nc2ccccc2n1-c1ccccc1,3.7,5.4,38.6*,-1.3,-1.3,26.2
Cc1ccccc1OCCn1cnc2c(N)ncnc21,16.5*,4.4,2.2,-3.4,3.3,4.6
Cn1nc(C(F)(F)F)c(/C=N/OC(=O)c2ccccc2Cl)c1SCc1ccccc1Cl,-33.1,-3.7,66.6*,-16.4,-7.3,-0.8
Cn1c(CCN2CCN(c3ccccn3)CC2)nc2cc(NC(=O)COc3ccc(Cl)cc3)ccc21,-14.5,27.1*,21.5,-16.5,-5.2,21.6
Cc1nn2c(nc1=O)SCC(c1ccccc1)=N2,2.8,-19.2,-16.6,28.4*,-1.4,0.8
CCn1c(COc2cccc(C)c2)nnc1SCC(=O)Nc1cccc(C(=O)O)c1,6.1,-8.9,-4.7,-3.6,2.5,1.2
COc1cc(Br)cc(/C=N/NC(=O)Cc2ccc(C(F)(F)F)cc2[N+](=O)[O-])c1O,4.9,2.8,-3.2,-9.2,-0.1,0.8
C=CCC1(CC=C)CCCN1C(=O)c1cc(COc2ccc(F)c(F)c2)on1,-9.0,8.2,19.2,-8.4,-6.1,6.0
Cc1ccc(-c2nn(CCC(=O)O)cc2/C=C\C(=O)c2ccc(Br)cc2)cc1,19.4*,-1.4,-15.9,23.3*,-2.7,0.8
COc1ccc(N(C(=O)CNC(=O)c2cccs2)C(C(=O)NCC2CCCO2)c2ccccc2)cc1 (stereo not drawn),7.3,3.3,-0.9,-11.7,-0.9,8.7
CCCOc1ccc(C(=O)NNC(=S)NC(=O)c2ccco2)cc1,-48.5,30.6*,19.3,-29.0,59.7*,126.2*
CC1(c2ccccc2Cl)NC(=O)N(CC(=O)Nc2ccc(N3CCCCC3)cc2)C1=O (stereo not drawn),-0.1,0.7,-11.0,2.2,2.6,2.4
